Source: PubChem BioAssay
Rev-RRE block – inhibitors of HIV-1 Rev-RRE RNA interaction; P05866; Rev peptide-RRE RNA binding, FRET; inhibition, % at 8 µM; 97,000 tested, 0.79% active;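 active = inhibition above the screen-wide mean plus 3 SD, cut at about 35% in these data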;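 also: 0% = median DMSO wells and 100% = median Neomycin B control wells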
Target sequence (P05866 whole entry, looked up): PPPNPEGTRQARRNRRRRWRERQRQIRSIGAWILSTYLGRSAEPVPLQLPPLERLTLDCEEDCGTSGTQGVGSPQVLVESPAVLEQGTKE
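Test system: Cy5-tagged RRE RNA duplex with fluorescein-tagged Rev peptide | Read-out: % inhibition of FRET ratio versus controls | Probe or stimulus: Labelled Rev peptide | Incubation: 5 min RNA-compound premix plus 15 min binding step, 25 °C | Technique: FRET fluorescence readout | Benchmarks: DMSO low control, neomycin B high control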
PLK1 PBD inh – blocks phosphopeptide binding to human Plk1 polo box domain. P53350. Plk1 PBD phosphopeptide binding, fluorescence polarization. inhibition, %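 (tested at about 20 µM)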. 97,000 tested, 0.13% active. AID 693; in the data active = inhibition above about 34%, passing the limit was not always enough
Target sequence (P53350 whole entry, looked up, the tested form may be a part): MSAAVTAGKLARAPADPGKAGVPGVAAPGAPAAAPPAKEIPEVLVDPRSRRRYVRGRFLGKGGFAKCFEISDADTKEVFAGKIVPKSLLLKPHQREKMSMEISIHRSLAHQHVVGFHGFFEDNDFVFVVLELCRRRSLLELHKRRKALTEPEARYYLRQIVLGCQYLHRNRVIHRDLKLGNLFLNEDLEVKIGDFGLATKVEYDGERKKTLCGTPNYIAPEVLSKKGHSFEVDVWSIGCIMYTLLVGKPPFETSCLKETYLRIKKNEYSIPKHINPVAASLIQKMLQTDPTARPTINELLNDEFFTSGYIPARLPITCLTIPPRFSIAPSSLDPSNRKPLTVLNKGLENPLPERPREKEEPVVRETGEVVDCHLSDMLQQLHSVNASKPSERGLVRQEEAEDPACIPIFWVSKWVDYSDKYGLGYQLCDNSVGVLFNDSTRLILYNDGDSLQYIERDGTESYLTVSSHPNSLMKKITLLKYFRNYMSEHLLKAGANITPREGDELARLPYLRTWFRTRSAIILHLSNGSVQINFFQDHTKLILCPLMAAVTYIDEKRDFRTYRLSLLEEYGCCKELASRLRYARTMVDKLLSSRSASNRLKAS
PTK2B oligo ant – blocks oligomerization of human Pyk2 in cells. Q293 cells, Pyk2 FERM NanoBiT luminescence; hits give low values. Q14289. 99,000 tested, 0.83% active. z-score (the deposit names both 25 µM and 10 µM);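 active = Z-score of -3 or lower, scaled per plate to the spread of control and sample wells; inactive = z-score above -3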;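 also: negative z-score means lost luminescence so less FERM oligomerization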
FAK blocker – FAK (human) kinase inhibition | Q05397 | biochemical FAK kinase activity assay | inhibition, %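 (tested at 7 µM)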 | 97,000 tested, 0.84% active | AID 727; in the data active = inhibition above about 19%;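 also: 0% = DMSO and 100% = reference compound high control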
PLK1 kinase inh – inhibitors of human PLK1 kinase | recombinant PLK1 kinase, TR-FRET peptide phosphorylation | inhibition, % at 10 µM | 97,000 tested, 0.53% active;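 active = inhibition of 50% or more in the single-concentration screen; inactive = inhibition below 50%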;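 also: 0% = DMSO max control and 100% = H-89 dihydrochloride min control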
Cav3 T inh – blocks human Cav3.2 T-type calcium channel | O95180 | Cav3.2-expressing cells, Fluo-4 calcium fluorescence FDSS; hits give low values | B-score at 10 µM | 100,000 tested, 4% active | AID 449739;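 active = single-dose well whose peak fluorescence ratio is a statistical outlier from its plate by either plate-standardised score or position-corrected B-score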
* hit, by the source's call; x = no result given; [ ] = dose if it differs, or a comment. Most compounds without a hit are left out; they make up all but 5.8% or so of the library.

SMILES | Rev-RRE block | PLK1 PBD inh | PTK2B oligo ant | FAK blocker | PLK1 kinase inh | Cav3 T inh
CCCC1=C(C(=O)OCC)C(c2c(C)nn(-c3ccccc3)c2Cl)C(C#N)=C(N)O1 (stereo unspecified) | 9.5 | -2.6 | -1.3 | -0.5 | -1.0 | -5.03*
CCNc1nc2[nH]c(=O)c3c(c2s1)OC(N)=C(C#N)C3c1ccc(C)cc1 (stereo unspecified) | 85.9*[fluorescence artefact?] | -19.2 | -0.5 | 0.0 | -18.1 | -0.234
N=c1c2c(-c3ccccc3)c(-c3ccccc3)n(Cc3ccccc3)c2ncn1CCO | 14.6 | -24.0 | -1.5 | 14.0 | -7.1 | -5.23*
COc1ccc(Cl)cc1S(=O)(=O)N1CCN=C1C | 0.8 | 4.7 | x | 0.3 | 64.2* | 0.0374
COc1cccc(CNS(=O)(=O)c2cccc(S(=O)(=O)N3CCOCC3)c2)c1 | 11.2 | -17.5 | 2.33 | 2.2 | -9.2 | 0.673
COc1ccc(/C=N/n2c(N)nc(-c3ccccc3)c2-c2ccccc2)cc1 | -8.1 | -10.6 | -0.44 | 2.6 | -8.4 | 0.238
CC(C)(C)C(=O)c1no[n+]([O-])c1/C(=N/O)C(C)(C)C | 10.9 | 14.4 | -0.76 | -1.4 | -4.1 | -7.88*
CC(C)C(C)(C#N)NC(=O)CSc1nc2scc(-c3ccco3)c2c(=O)n1-c1ccccc1 (stereo unspecified) | 5.6 | -14.0 | 0.18 | -2.9 | -10.5 | -5.08*
COc1ccc(Cl)cc1S(=O)(=O)n1nnc2ccccc21 | 8.5 | -19.6 | -0.31 | -7.6 | -5.6 | 0.177
O=C(Nc1ccc2c(c1)OCCO2)C1CCN(c2nnnn2-c2ccccc2)CC1 | 4.2 | 20.4 | 0.19 | -4.0 | -7.3 | -0.656
CCC(Sc1nc2ccccc2c(=O)n1CC1CCCO1)C(=O)NCc1cccnc1 (stereo unspecified) | 3.7 | -20.0 | 0.72 | 2.9 | -13.9 | 1.46
Cc1ccc(S(=O)(=O)NCC(=O)OCC(=O)N2N=C(c3ccc(Cl)cc3)CC2c2ccco2)cc1C (stereo unspecified) | x | x | 0.76 | x | x | x
Nc1nonc1-c1noc(CCCCCN2C(=O)c3ccccc3C2=O)n1 | 0.8 | -7.4 | 0.24 | 2.4 | -15.7 | -1.2
COc1cccc(-n2c(SCC(=O)N3CCOCC3)nnc2-c2c[nH]c3ccccc23)c1 | 7.9 | 7.3 | x | 1.6 | 63.4* | 1.46
CCC(c1nnnn1Cc1ccco1)N1CCN(C(=O)c2ccco2)CC1 (stereo unspecified) | 6.0 | 16.2 | 0.4 | 2.9 | 0.1 | 0.812
Oc1ccc(C[C@@H]2CNC(=S)N2CCCCC2CCCCC2)cc1 | x | x | x | x | x | 0.0481
c1ccc(OCCSc2nc3ccccc3[nH]2)cc1 | 1.4 | -8.4 | 1.92 | -0.2 | -5.2 | -3.63*
CCOc1ccccc1NC(=O)C1CCN(S(=O)(=O)c2cccc3cccnc23)CC1 | x | -14.4 | x | x | -15.7 | x
C#CCn1c(S(=O)(=O)Cc2ccc(OC)cc2)nc(-c2ccccc2)c1-c1ccccc1 | 9.9 | 7.5 | -3.05* | 3.9 | -13.3 | -5.14*
COc1cccc(N(CC(=O)NCCSc2ccc(Cl)cc2)S(C)(=O)=O)c1 | 11.6 | 15.1 | -0.36 | -2.3 | -2.0 | -5.54*
O/N=C(\c1ccc(Cl)cc1Cl)c1ncc(C(F)(F)F)cc1Cl | 20.8 | -4.2 | -1.31 | 2.0 | -7.0 | -6.81*
OC(c1ccccc1)(c1ccc(F)cc1)C(c1ccccc1)N1CCOCC1 (stereo unspecified) | 7.2 | -15.2 | -1.08 | -3.6 | -3.7 | -2.79*
CC(C)(C)c1csc(NC(=O)c2ccc(Cl)s2)n1 | 12.6 | 1.7 | -3.04* | 4.0 | -5.2 | -1.22
COc1ccc2ccccc2c1/C=N\n1c(C)cc(C)c(C(N)=O)c1=O | 5.5 | -15.2 | 0.28 | -5.4 | -9.8 | -0.355
CC1CN(C(=O)c2cccs2)CCN1C(=O)c1cccs1 (stereo unspecified) | x | x | -0.05 | x | x | -0.201
SMILES | Rev-RRE block | PLK1 PBD inh | PTK2B oligo ant | FAK blocker | PLK1 kinase inh | Cav3 T inh
CCCOC(=O)c1ccc(NC(=O)c2cc(OC)c(OC)c(OC)c2Br)cc1 | 6.0 | 10.4 | -2.04 | -3.1 | -9.4 | x
COc1ccc(OC)c(C(=O)c2ccccc2)c1 | 5.9 | 2.5 | -0.7 | 0.7 | -12.7 | -0.371
COc1ccc(-c2cn(/N=C/c3ccc(Cl)cc3Cl)c(N)n2)cc1 | 18.8 | -20.1 | -0.05 | 1.4 | 61.2* | -1.05
CCOC(=O)c1[nH]c2cc3c(cc2c1CCCN1C(=O)c2ccccc2C1=O)OCCO3 | 10.3 | -5.1 | -1.04 | 3.2 | -8.1 | -0.207
O=c1[nH]c(CN2CCN(Cc3ccc4c(c3)OCO4)CC2)nc2ccccc12 | -6.9 | 1.5 | 0.19 | -7.5 | 1.4 | -0.288
O=C(CCc1nc(-c2cccs2)no1)NCc1ccc(F)cc1Cl | 1.2 | 3.0 | x | -6.1 | 4.1 | -4.54*
CCOC(=O)c1cc2c(=O)n3cccc(C)c3nc2n(Cc2cccnc2)c1=N | -2.9 | -39.8 | x | -0.8 | -9.4 | x
O=C1CC(N2CCN(c3cccc(C(F)(F)F)c3)CC2)C(=O)N1c1ccccc1 (stereo unspecified) | 5.0 | -30.7 | -0.28 | -6.3 | 1.9 | -0.3
N#Cc1c2n(c3c(=O)n(Cc4ccccc4)cnc13)CCCC2 | 7.1 | 4.9 | -0.98 | -3.6 | -6.6 | 1.75
CCn1nc([N+](=O)[O-])c(C(C#N)c2nc3cc(C(F)(F)F)ccc3s2)c(Cl)c1=O (stereo unspecified) | 0.1 | 10.9 | -3.27* | 2.1 | 21.7 | -5.16*
COc1cc(COc2ccc3c(C)c(Cc4ccccc4)c(=O)oc3c2)cc(OC)c1OC | -2.6 | -11.2 | -0.1 | -0.8 | -13.4 | x
O=C(CN(C(=O)CSc1nc2ccccc2o1)c1ccccc1)NC1CCCCC1 | 9.4 | -0.1 | -1.23 | 9.2 | -8.4 | -2.95*
COc1ccc(OCCSc2n[nH]c(N)n2)cc1 | 12.6 | 8.9 | 0.29 | -1.2 | -14.7 | -0.146
Cn1c(=O)c(-c2cc(Br)ccc2N)nc2ccccc21 | 5.8 | 1.7 | -1.26 | -0.7 | -6.0 | x
O=C(CCCCn1c(=O)[nH]c2ccccc2c1=O)N1CCN(c2cccc(C(F)(F)F)c2)CC1 | 8.9 | -11.3 | -1.63 | 6.8 | -12.2 | -9.43*
O=C(Nc1nc(-c2cccs2)cs1)c1ccc(Cl)s1 | x | x | x | x | x | -4.11*
CCCN(CCC)S(=O)(=O)c1ccc(C(=O)NNc2nc(-c3ccccc3)c3cc(Br)ccc3n2)cc1 | x | x | 0.17 | x | x | x
CN1c2ccccc2C(O)=C(C(=S)Nc2ccc(Cl)cc2)S1(=O)=O | 5.3 | 10.9 | -3.19* | -3.2 | -18.3 | -7.39*
OCCNc1ncnc2c1c(-c1ccccc1)c(-c1ccccc1)n2Cc1ccco1 | 9.4 | -3.4 | -3.29* | 2.4 | -7.7 | -4.96*
CC(NC(=O)CC12CC3CC(CC(C3)C1)C2)C(=O)O (stereo unspecified) | 11.1 | -18.4 | 0.32 | -0.5 | -8.4 | -3.53*
COc1cccc(C(=O)CN(C(=O)c2ccc(Cl)c(Cl)c2)N2C(=O)C3CCCCC3C2=O)c1 (stereo unspecified) | 14.3 | -6.1 | -0.46 | -0.5 | -8.2 | -0.748
